Results published in ChEMBL document CHEMBL2010709, “Pinophilins A and B, inhibitors of mammalian A-, B-, and Y-family DNA polymerases and human cancer cell proliferation” (J Nat Prod, 2012).

Legend:
[1] = Inhibition of human DNA polymerase epsilon assessed as inhibition of incorporation of dTTP into poly(dA)/oligo(dT)18 after 60 mins
Method in brief: (§1)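 Compound in DMSO was sonicated for 30 s, then held with enzyme (0.05 units final) at 0 °C for 10 min in 50 mM Tris-HCl pH 7.5, 1 mM DTT, 50% glycerol, 0.1 mM EDTA. The mixture was added to the standard reaction mix with poly(dA)/oligo(dT)18 (A/T = 2/1) and dTTP, 37 °C, 60 min. Activity was relative to no-inhibitor control; mean ± SE, three independent experiments.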

[2] = molecular target: T1, DNA polymerase lambda (Homo sapiens, UniProt Q9UGP5); test: Inhibition of human recombinant His-tagged DNA polymerase lambda expressed in Escherichia coli assessed as inhibition of incorporation of dTTP into poly(dA)/oligo(dT)18 after 60 mins; method in brief: as §1
T1 sequence (Q9UGP5 whole entry): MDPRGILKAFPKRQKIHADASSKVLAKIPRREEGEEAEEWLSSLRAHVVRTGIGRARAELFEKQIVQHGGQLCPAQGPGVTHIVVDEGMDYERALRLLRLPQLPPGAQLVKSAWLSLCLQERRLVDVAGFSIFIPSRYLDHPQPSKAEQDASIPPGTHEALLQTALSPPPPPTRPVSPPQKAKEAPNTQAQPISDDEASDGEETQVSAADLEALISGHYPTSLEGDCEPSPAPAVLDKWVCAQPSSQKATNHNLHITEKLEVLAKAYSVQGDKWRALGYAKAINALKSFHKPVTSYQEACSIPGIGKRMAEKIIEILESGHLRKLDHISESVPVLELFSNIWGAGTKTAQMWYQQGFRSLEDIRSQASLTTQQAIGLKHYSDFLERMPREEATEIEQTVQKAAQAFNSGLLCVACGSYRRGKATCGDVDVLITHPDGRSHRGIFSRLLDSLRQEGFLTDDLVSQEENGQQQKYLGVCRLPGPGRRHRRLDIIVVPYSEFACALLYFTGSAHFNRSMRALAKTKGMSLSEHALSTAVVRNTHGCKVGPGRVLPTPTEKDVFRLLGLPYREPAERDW

[3] = Inhibition of Thermus aquaticus DNA polymerase assessed as inhibition of incorporation of dTTP into poly(dA)/oligo(dT)18 after 60 mins at 74 degC
Method in brief: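 Taq pol (0.05 units) was preincubated with compound (DMSO, sonicated) at 0 °C for 10 min, then reacted with poly(dA)/oligo(dT)18 (A/T = 2/1) and dTTP at 74 °C for 60 min. Activity was expressed relative to no-inhibitor control; mean ± SE, three independent experiments.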

[4] = molecular target: T2, DNA-directed DNA polymerase (Enterobacteria phage T4, UniProt P04415); test: Inhibition of T4 bacteriophage DNA polymerase assessed as inhibition of incorporation of dTTP into poly(dA)/oligo(dT)18 after 60 mins; design: species or system Tequatrovirus T4; method in brief: as §1
T2 sequence (P04415 whole entry): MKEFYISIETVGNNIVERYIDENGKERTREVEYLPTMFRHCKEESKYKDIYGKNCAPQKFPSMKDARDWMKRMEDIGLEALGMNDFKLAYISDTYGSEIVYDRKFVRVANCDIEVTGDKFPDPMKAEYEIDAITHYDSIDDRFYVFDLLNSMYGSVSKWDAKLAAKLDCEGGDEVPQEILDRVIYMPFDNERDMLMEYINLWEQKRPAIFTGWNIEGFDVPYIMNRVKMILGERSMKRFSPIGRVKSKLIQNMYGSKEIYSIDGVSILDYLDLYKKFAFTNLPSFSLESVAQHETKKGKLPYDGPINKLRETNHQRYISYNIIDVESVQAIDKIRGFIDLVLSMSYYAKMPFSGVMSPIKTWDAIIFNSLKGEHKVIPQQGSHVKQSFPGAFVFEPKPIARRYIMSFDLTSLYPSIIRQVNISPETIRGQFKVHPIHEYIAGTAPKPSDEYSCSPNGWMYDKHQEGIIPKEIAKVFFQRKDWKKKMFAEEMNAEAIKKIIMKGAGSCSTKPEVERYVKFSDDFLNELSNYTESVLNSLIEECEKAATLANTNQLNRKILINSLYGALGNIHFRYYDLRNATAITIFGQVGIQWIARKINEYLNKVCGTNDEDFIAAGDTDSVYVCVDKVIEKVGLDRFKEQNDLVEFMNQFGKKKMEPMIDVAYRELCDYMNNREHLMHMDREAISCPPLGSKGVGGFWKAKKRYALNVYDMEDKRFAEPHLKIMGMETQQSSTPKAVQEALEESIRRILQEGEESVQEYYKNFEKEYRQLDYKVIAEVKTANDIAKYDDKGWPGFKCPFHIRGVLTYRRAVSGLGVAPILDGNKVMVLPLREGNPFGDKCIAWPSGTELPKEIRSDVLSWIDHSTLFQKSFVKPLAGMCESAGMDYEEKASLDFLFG

[5] = test system: BALL-1; test: Growth inhibition of human BALL-1 cells after 24 hrs by WST-1 assay; assay type: functional; settings: BALL-1, 24 h
Method in brief: (§2)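 Cancer cells were grown in McCoy's 5A with 10% FBS and penicillin/streptomycin, 37 °C, 5% CO2. Cells were seeded at 1 × 10^4 per well, cultured 12 h, then given compound (10 mM DMSO stock diluted in medium, 0.5% DMSO) for 24 h. WST-1 was added for 4 h and absorbance read at 450/630 nm. GI50 given as mean ± SE, five independent experiments.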

[6] = test system: NUGC-3; test: Growth inhibition of human NUGC3 cells after 24 hrs by WST-1 assay; assay type: functional; settings: NUGC-3, 24 h; method in brief: as §2

Compound	IC50 [1] [µM]	IC50 [2] [µM]	IC50 [3] [µM]	IC50 [4] [µM]	GI50 [5] [µM]	GI50 [6] [µM]
C/C=C/C1=CC2=CC(=O)[C@@](C)(O)[C@@H](OC(=O)c3c(C)cc(O)cc3O)[C@@H]2CO1	65.6	> 200	> 200	> 200	62	66.4
C/C=C/C1=CC2=CC(=O)[C@@](C)(OC(=O)c3c(C)cc(O)cc3O)[C@@H](O)[C@@H]2CO1 [PINOPHILIN A]	52	> 200	> 200	> 200	50.2	54.7
Cc1cc(O)cc(O)c1C(=O)O[C@H]1[C@@H]2COC(/C=C/CO)=CC2=CC(=O)[C@@]1(C)O [PINOPHILIN B]	93.9	> 200	> 200	> 200	90.4	96.8
